Bioassay records: PubChem, several laboratories
Rows were chosen to be rich in hits. Some 1.5% of all compounds tested hit in one or more screens of this group.
APJ agonist: agonists of human apelin receptor APJ, primary screen, CHO-K1 cells, PathHunter beta-arrestin, luminescence | P35414 | 0% DMSO wells, 100% apelin | activation, % at 20 µM | hit rate 0.11% among 330,000;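 active means activation more than six SD over the plate average, tested at 20 µM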
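Assay system: engineered CHO-K1 APJ arrestin reporter cells; Amount: 1000 CHO-K1 reporter cells seeded per well; Dosing: one dose, 20 µM compound, 1% DMSO; Times: compound stimulation 90 min at 25 °C, detection 60 min; Measured by: luminescent beta-gal fragment complementation, chemiluminescent substrate; Read-out: APJ–arrestin association signal; Controls: DMSO vs Apelin-13 10 nM.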
CXCR6 inh: CXCR6 receptor inhibitors, primary screen, cell-based, beta-arrestin, luminescence, CHO-K1 PathHunter, 1536-well | C-X-C chemokine receptor type 6 (Homo sapiens), O00574 | inhibition, % at 20 µM | hit rate 0.36% among 360,000 | AID 602244, 2012; in the data active means inhibition above about 34%, passing the limit was not always enough;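 further: antagonist mode with CXCL16 agonist at 10 nM final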
CCR6 antagonist: CCR6 receptor antagonists, primary screen, cell-based, CHO-K1, luminescence, beta-arrestin, uHTS; AID 493098, 2011; hit rate 0.49% among 340,000; C-C chemokine receptor type 6 (Homo sapiens), P51684; inhibition, % at 20 µM; CHO-K1 CCR6 PathHunter beta-arrestin, CCL20-stimulated;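 active means compounds whose inhibition of the agonist-driven luminescence signal at 20 µM reaches about 50%, limit read from the data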;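 further: cells stimulated with CCL20 at 14 nM final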
Target sequence (P51684 whole entry, looked up): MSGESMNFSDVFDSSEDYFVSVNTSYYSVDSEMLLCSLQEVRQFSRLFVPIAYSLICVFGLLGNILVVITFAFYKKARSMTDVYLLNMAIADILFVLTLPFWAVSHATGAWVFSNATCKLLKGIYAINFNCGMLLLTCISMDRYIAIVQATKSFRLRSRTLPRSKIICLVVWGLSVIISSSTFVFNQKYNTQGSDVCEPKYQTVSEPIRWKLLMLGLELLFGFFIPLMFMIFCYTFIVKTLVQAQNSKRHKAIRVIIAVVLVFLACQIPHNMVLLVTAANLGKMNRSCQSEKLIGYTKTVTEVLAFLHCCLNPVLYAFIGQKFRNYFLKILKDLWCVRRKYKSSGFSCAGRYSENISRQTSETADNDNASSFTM
NTR1 agonist: agonists of human NTR1, primary screen, imaging, U2OS cells, beta-arrestin-GFP, high content | AID 493036, 2011 | hit rate 0.17% among 330,000 | NTR1-U2OS beta-arrestin-GFP spot imaging, agonist mode | activation, % at 20 µM | Neurotensin receptor type 1 (Homo sapiens), P30989;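 active means activation at or above 40% of the spot to cytoplasm intensity ratio, with at least 20 cells analyzed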
APJ antagonist: antagonists of human apelin receptor APJ, primary screen, CHO-K1 cells, beta-arrestin complementation, luminescence. hit rate 0.32% among 330,000. P35414. inhibition, % at 20 µM;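 active means inhibition above about 40% at 20 µM, limit read from the data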;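 further: cells challenged with 10 nM apelin-13 agonist together with compound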
HTR2A ag: mouse Htr2a agonists via beta-arrestin recruitment, primary screen, cell-based, luminescence. 5-hydroxytryptamine receptor 2A (Mus musculus), P35363. CHO-K1 mHTR2A beta-arrestin complementation; percent of 30 µM serotonin response. hit rate 0.66% among 360,000. activation, % at 7.6 µM;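 active means activation above a run cutoff, the mean activation of all tested compounds plus 3 SD, cut at about 14% in these data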
CXCR6 confirm: CXCR6 receptor antagonists, confirmation, cell-based, single concentration, beta-arrestin, luminescence | shares compounds with CXCR6 inh | CHO-K1 CXCR6 PathHunter beta-arrestin | inhibition, % at 20 µM | hit rate 65% among 700 | AID 602409, 2012;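 active means mean inhibition over four retests above 40%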;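 further: receptor stimulated with 10 nM CXCL16 agonist; beta-galactosidase fragment complementation upon beta-arrestin recruitment to receptor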
A number is an active result; - = inactive; . = not tested or not shown.

SMILES	APJ agonist	CXCR6 inh	CCR6 antagonist	NTR1 agonist	APJ antagonist	HTR2A ag	CXCR6 confirm
O=C(NC(=S)N(Cc1ccccc1)Cc1ccccc1)c1ccccc1F	-	36	-	-	-	-	-
O=C(NC(=S)N(CCc1ccccc1)CCc1ccccc1)c1ccco1	-	39	.	-	-	-	50
Cn1c(NCC2CCCCC2)nc2cc(-c3ccsc3)sc2c1=O	.	-	.	.	.	-	.
COc1ccc(N2CC(C(=O)Nc3ccc(S(=O)(=O)N4CCCCC4)cc3)CC2=O)cc1 (centres undefined)	-	-	-	-	-	-	.
CNCc1ccccc1Sc1cccc(O)c1	-	-	-	-	-	-	.
Cc1ccc2cc(C=O)c(Cl)nc2c1	-	-	-	-	-	-	.
COc1cccc(C(=O)NC(=S)N2CCN(c3ccc(C(F)(F)F)cc3[N+](=O)[O-])CC2)c1	-	48	.	-	-	-	49
Cc1ccc(F)c(S(=O)(=O)NC(=O)C2(C)CCN2C(=O)c2sccc2C)c1 (centres undefined)	.	-	.	.	.	-	.
COc1cccc(-n2cc(CNCc3c(C(=O)N(C)C)nc4ccc(Cl)cn34)cn2)c1	-	-	-	-	-	-	.
COc1ccc(CNC(=O)c2nc(S(=O)(=O)Cc3ccccc3)ncc2Cl)cc1	-	50	-	-	-	-	52
COc1ccc2c(c1O)C(=O)c1ccccc1C2=O	-	.	.	-	-	.	.
C=CCNc1sc(C(=O)c2ccc(C)cc2)c(N)c1C#N	-	55	-	-	-	-	-
C=C1CC(COc2cc(=O)oc3ccccc23)(c2ccccc2)OC1=O (centres undefined)	.	89	100	.	.	-	90
COc1cc(/C=C/C(O)=C/C(=O)/C=C/c2ccc(O)cc2)ccc1O	-	40	61	-	-	-	45
Cc1ccccc1N(CC(=O)NCC1CCCO1)C(=O)C1(C)CC(=O)N=C2C=CC=CN21 (centres undefined)	-	47	-	-	-	-	-
CCOC(=O)CSc1cccc2cccnc12	-	53	69	-	-	-	65
CC(=O)c1cccc(NC(=O)CN(C)S(=O)(=O)c2cccc3nsnc23)c1	-	-	-	-	-	-	.
CC(C)N1CC=C2C(C#N)=C(N)C(C#N)(C#N)C(c3ccccc3)C2C1 (centres undefined)	.	-	-	.	.	-	.
O=C1c2cnc3ncnn3c2CC2c3ccccc3CCN12 (centres undefined)	-	-	-	-	-	-	.
CCc1c(C2(O)CCCCC2)[nH]c2cc(C(F)(F)F)ccc12	-	-	-	-	-	-	.
Cc1cc(NC(=O)c2ccccc2F)n(-c2nc3ccccc3[nH]2)n1	-	-	-	-	-	-	.
Cc1cccc(C(=O)NCC(=O)N2CCCC2)c1	-	40	-	-	-	-	-
Cc1[nH]n(-c2ccccc2)c(=S)c1C=NCCCN=Cc1c(C)[nH]n(-c2ccccc2)c1=S	-	54	74	-	-	-	74
CCCc1cc(=O)[nH]c(N2CCN(Cc3ccc4c(c3)OCO4)CC2)n1	.	-	-	.	.	-	.
CN(C)/C(=N\S(=O)(=O)c1ccc(Cl)cc1)c1ccc(F)cc1	-	43	-	-	-	-	-
SMILES	APJ agonist	CXCR6 inh	CCR6 antagonist	NTR1 agonist	APJ antagonist	HTR2A ag	CXCR6 confirm
C[C@@H]1C=CC(=O)O[C@@H]1c1ccc(C(F)(F)F)cc1	-	.	.	-	-	.	.
Oc1ccc(N=Nc2ccc3ccccc3c2)cc1	-	-	-	-	-	-	.
C[C@H]1CN([C@@H](C)CO)C(=O)CCCn2nncc2CO[C@@H]1CN(C)Cc1ccccc1C(F)(F)F	.	39	.	.	.	-	-
O=C1CC(Sc2nnnn2-c2ccccc2)C(=O)N1c1cccc(Cl)c1 (centres undefined)	-	94	.	-	-	-	59
O=C(N/N=C/c1ccc([N+](=O)[O-])o1)c1sc2ccccc2c1Cl	-	41	-	-	-	-	43
Cc1cccc(NC(=O)CCC(=O)N/N=C/c2ccco2)c1	-	78	-	-	-	-	-
COC(=O)CN1C(=O)[C@H]2[C@@H](c3ccc(C)o3)N3C(=O)CN(Cc4ccccn4)C(=O)[C@@]3(C)[C@H]2C1=O	-	104	-	-	-	-	-
CC(NC(=O)C1CCCN1S(=O)(=O)c1ccccc1)c1ccccc1 (centres undefined)	-	-	-	-	-	-	.
Cc1ccc(NC(=S)N/N=C/c2ccc([N+](=O)[O-])s2)cc1	-	52	72	-	-	-	72
O=C(/C=C/c1ccc(Cl)cc1)N(c1ccccn1)C1CCCCC1	-	59	-	-	-	-	-
Cc1cccc(C(=O)Nc2ccc(C(=O)/C=C/c3cccnc3)cc2)c1	.	36	-	.	.	-	44
CCCCc1ccc(-n2nnnc2SCC(=O)Nc2cc(OC)c([N+](=O)[O-])cc2C)cc1	-	75	-	-	-	-	-
C=CCSC1=N/C(=C\c2cc(OCC)c(OC(C)=O)c([N+](=O)[O-])c2)C(=O)S1	-	46	53	-	-	-	54
CC(=O)NCCc1csc(-c2ccccc2)n1	-	-	-	-	-	-	.
Cc1cc(C)c2c(=O)n(CC(=O)Nc3ccc(Cl)cc3)sc2n1	-	65	-	-	-	-	-
O=C(O)CN1C(=O)/C(=C\C(Br)=C\c2ccccc2)SC1=S	-	-	-	-	-	-	.
COC(=O)[C@H]1C[C@H](OC(=O)NC2CCCC2)[C@@]2(O)CN(S(=O)(=O)c3ccc(C)cc3)CC2[C@H]1C(=O)OC (some centres undefined)	.	-	.	.	.	-	.
CCOc1ccc(NC(=O)Cn2sc3nc(C)cc(C)c3c2=O)cc1	-	38	-	-	-	-	-
COc1ccccc1NC(=O)COc1cccc2c1CCNC2=O	-	-	-	-	-	-	.
COc1ccc(NC(=S)N(CCc2c(C)[nH]c3ccccc23)Cc2cccnc2)cc1	-	37	-	-	-	-	-
CC(C)c1cc(Cn2c3ccccc3c(=O)n2C(C)Cn2cc(-c3ccc(C(C)(C)C)cc3)nn2)on1 (centres undefined)	.	.	.	.	.	-	.
CN(CC(=O)Nc1ccc(F)cc1)C(=O)COC(=O)CN1C(=O)NC2(CCCC2)C1=O	-	46	-	-	-	-	-
